Results of several laboratories.
Organism: Plasmodium falciparum
Read-out: parasite growth
Method: SYBR Green
Notes: blood stage

Structure (SMILES) | test system | conditions | quantity | value
O=C1c2[nH]cc3c2C(=NCC3)c2c(-c3ccc(O)cc3)c[nH]c21 | W2 |  | IC50 | 4540 nM
COCC(=O)N1CCC[C@@H](C(=O)NCc2nc(-c3ccccc3)cs2)C1 | DD2 | 72 h | EC50 | 7000 nM
O=C1C(NCCc2c[nH]c3ccccc23)=CC2=NCCc3c[nH]c1c32 | DD2 |  | IC50 | 598 nM
CCN(CC)CCCC(C)Nc1ccnc2cc(Cl)ccc12 (centres unmarked) | D6 | 72 h | IC50 | 6.57 nM
CCN(CC)CCCC(C)Nc1ccnc2cc(Cl)ccc12 (centres unmarked) | 3D7 | 96 h | IC50 | 4.8 nM
O=C(/C=C/c1cn(Cc2cn(-c3ccnc4cc(Cl)ccc34)nn2)c2ccccc12)c1ccccc1Cl | 3D7 | 5 µM | inhibition | 42.4%
COCC(=O)N1CCC[C@H](C(=O)NCc2nc(-c3cccnc3)cs2)C1 | DD2 | 72 h | EC50 | 92 nM
O=C(/C=C/c1cn(Cc2cn(-c3ccnc4cc(Cl)ccc34)nn2)c2ccccc12)c1cccs1 | 3D7 | 5 µM | inhibition | 32.1%
Cn1cc2c3c1C(=O)C(NCCc1ccc(O)cc1)=CC3=NCC2 | W2 |  | IC50 | 5010 nM
O=C(/C=C/c1cn(Cc2cn(-c3ccnc4cc(Cl)ccc34)nn2)c2ccccc12)c1ccc(Br)cc1 | 3D7 | 10 µM | inhibition | 37.4%
COCC(=O)N1CCC[C@H](C(=O)NCc2nc(-c3ccc(C)cc3)cs2)C1 | DD2 | 72 h | EC50 | 15 nM
CCOC(=O)C1=C(C)NC2=C(C(=O)OC(c3ccc(OC)c(OC)c3)C2)C1c1ccccc1C (mixture of isomers) | 3D7 |  | EC50 | 40 to 190 nM
CCOCC(=O)N1CCC[C@H](C(=O)NCc2nc(-c3ccc(C#N)cc3)cs2)C1 | DD2 | 72 h | EC50 | 5.8 nM
COc1ccccc1C(=O)/C=C/c1cn(Cc2cn(-c3ccnc4cc(Cl)ccc34)nn2)c2ccccc12 | 3D7 | 5 µM | inhibition | 56.8%
COC(CNC1=CC2=NCCc3c[nH]c(c32)C1=O)c1c[nH]c2ccccc12 (centres unmarked) | W2 |  | IC50 | 1120 nM
O=C(/C=C/c1cn(Cc2cn(-c3ccnc4cc(Cl)ccc34)nn2)c2ccccc12)c1ccccc1Br | 3D7 | 5 µM | inhibition | -1.58%
O=C1C(NCCc2ccc(O)cc2)=CC2=NCCc3c[nH]c1c32 | W2 |  | IC50 | 476 nM
CCOCC(=O)N1CCC[C@H](C(=O)NCc2nc(-c3ccc(C)nc3)cs2)C1 | DD2 | 72 h | EC50 | 5 nM
O=C(/C=C/c1cn(Cc2cn(-c3ccnc4cc(Cl)ccc34)nn2)c2ccccc12)c1ccccc1[N+](=O)[O-] | 3D7 | 5 µM | inhibition | -5.03%
NC1=CC2=NCCc3c[nH]c(c32)C1=O | DD2 |  | IC50 | 478 nM
